In paper PMC3176992 (Molecular psychiatry, 2010):
Residue numbers refer to the chain shown, from its start. “Also recorded” adds a separate entry of the source. Peptide text beside a SMILES is read from it. * marks the point of attachment. Cbz = O=C(OCc1ccccc1)*

B1: DISC1 ΔTNIK: DISC1 with amino acids 329–350 deleted, expressed from plasmid (protein)
chain: MPGGGPQGAPAAAGGGGVSHRAGSRDCLPPAACFRRRRLARRPGYMRSSTGPGIGFLSPAVGTLFRFPGGVSGEESHHSESRARQCGLDSRGLLVRSPVSKSAAAPTVTSVRGTSAHFGIQLRGGTRLPDRLSWPCGPGSAGWQQEFAAMDSSETLDASWEAACSDGARRVRAAGSLPSAELSSNSCSPGCGPEVPPTPPGSHSAFTSSFSFIRLSLGSAGERGEAEGCPPSREAESHCQSPQEMGAKAASLDGPHEDPRCLSRPFSLLATRVSADLAQAARNSSRPERDMHSLPDMDPGSSSSLDPSLAGCGGDGSSGSGDAHSWDTISLRLKLQKLQEDAVENDDYDKAETLQQRLEDLEQEKISLHFQLPSRQPALSSFLGHLAAQVQAALRRGATQQASGDDTHTPLRMEPRLLEPTAQDSLHVSITRRDWLLQEKQQLQKEIEALQARMFVLEAKDQQLRREIEEQEQQLQWQGCDLTPLVGQLSLGQLQEVSKALQDTLASAGQIPFHAEPPETIRSLQERIKSLNLSLKEITTKVCMSEKFCSTLRKKVNDIETQLPALLEAKMHAISGNHFWTAKDLTEEIRSLTSEREGLEGLLSKLLVLSSRNVKKLGSVKEDYNRLRREVEHQETAYETSVKENTMKYMETLKNKLCSCKCPLLGKVWEADLEACRLLIQSLQLQEARGSLSVEDERQMDDLEGAAPPIPPRLHSEDKRKTPLKVLEEWKTHLIPSLHCAGGEQKEESYILSAELGEKCEDIGKKLLYLEDQLHTAIHSHDEDLIQSLRRELQMVKETLQAMILQLQPAKEAGEREAAASCMTAGVHEAQA
modifications: left off: Myc, end not stated, kept
B2: DISC1 AS1: DISC1 containing the mutation VLR336–338AAA, expressed from plasmid (protein)
chain: MPGGGPQGAPAAAGGGGVSHRAGSRDCLPPAACFRRRRLARRPGYMRSSTGPGIGFLSPAVGTLFRFPGGVSGEESHHSESRARQCGLDSRGLLVRSPVSKSAAAPTVTSVRGTSAHFGIQLRGGTRLPDRLSWPCGPGSAGWQQEFAAMDSSETLDASWEAACSDGARRVRAAGSLPSAELSSNSCSPGCGPEVPPTPPGSHSAFTSSFSFIRLSLGSAGERGEAEGCPPSREAESHCQSPQEMGAKAASLDGPHEDPRCLSRPFSLLATRVSADLAQAARNSSRPERDMHSLPDMDPGSSSSLDPSLAGCGGDGSSGSGDAHSWDTLLRKWEPAAADCLLRNRRQMEVISLRLKLQKLQEDAVENDDYDKAETLQQRLEDLEQEKISLHFQLPSRQPALSSFLGHLAAQVQAALRRGATQQASGDDTHTPLRMEPRLLEPTAQDSLHVSITRRDWLLQEKQQLQKEIEALQARMFVLEAKDQQLRREIEEQEQQLQWQGCDLTPLVGQLSLGQLQEVSKALQDTLASAGQIPFHAEPPETIRSLQERIKSLNLSLKEITTKVCMSEKFCSTLRKKVNDIETQLPALLEAKMHAISGNHFWTAKDLTEEIRSLTSEREGLEGLLSKLLVLSSRNVKKLGSVKEDYNRLRREVEHQETAYETSVKENTMKYMETLKNKLCSCKCPLLGKVWEADLEACRLLIQSLQLQEARGSLSVEDERQMDDLEGAAPPIPPRLHSEDKRKTPLKVLEEWKTHLIPSLHCAGGEQKEESYILSAELGEKCEDIGKKLLYLEDQLHTAIHSHDEDLIQSLRRELQMVKETLQAMILQLQPAKEAGEREAAASCMTAGVHEAQA
modifications: left off: Myc, end not stated, kept
B3: DISC1 WT: wild-type human DISC1 expressed from plasmid (protein)
chain: B2 chain with A336V, A337L, A338R
modifications: left off: Myc, end not stated, kept

Columns and labels:
[1] = system: TNIK; experiment: TNIK level and phosphorylation in primary hippocampal neurons; format: cell-based, rat; conditions: 10 µM MG132 or 25 µg/ml leupeptin for 7 h, then 10 µM peptide 40 min; N=4
[2] = system: GluR1; experiment: GluR1 level in primary hippocampal neurons; format: cell-based, rat; conditions: 10 µM MG132 or 25 µg/ml leupeptin for 7 h, then 10 µM peptide 40 min; N=4
[3] = system: PSD-95; experiment: PSD-95 level in primary hippocampal neurons; format: cell-based, rat; conditions: 10 µM MG132 or 25 µg/ml leupeptin for 7 h, then 10 µM peptide 40 min; N=4
[4] = system: HA-TNIK; experiment: Co-immunoprecipitation of DISC1 with TNIK from HEK293 cells; format: binding, human; conditions: HA-TNIK and Myc-DISC1 construct coexpressed in HEK293 cells
Procedure, shortened: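 HEK293 cells in DMEM with 10% heat-inactivated FBS, seeded at 40–80% density and transfected 24 h later (Lipofectamine 2000). Lysed in co-IP buffer (50 mM Tris-Cl pH 7.5, 150 mM NaCl, 1 mM EDTA, 1% Triton X-100) with protease/phosphatase inhibitors, 30 min at 4 °C, then cleared at 12000 g. Protein G beads loaded with 1–3 µg antibody for 1 h, incubated with lysate 2 h to overnight at 4 °C, washed, and run on 4–12% Bis-Tris gels for western blot.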

[5] = system: TNIK in NIH3T3 cells; experiment: TNIK-induced cell rounding assay; format: cell-based; conditions: for inhibition of TNIK-induced cell rounding: NIH3T3 cells co-transfected with HA-TNIK WT and DISC1 construct
Procedure, shortened: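 NIH3T3 cells in DMEM with 10% heat-inactivated FBS, seeded at 40–80% density and co-transfected 24 h later (Lipofectamine 2000) with HA-tagged TNIK and Myc-tagged DISC1 constructs. Immunofluorescence staining with anti-HA/anti-Myc antibodies. Rounding was scored as cell length-to-breadth ratio measured from TNIK (HA) staining.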

Molecule | dephosphorylation of TNIK at S769, with inhibitor pretreatment [1] | DISCpep-WT-tat-induced loss of GluR1, with inhibitor pretreatment [2] | DISCpep-WT-tat-induced loss of PSD-95, with inhibitor pretreatment [3] | inhibition of TNIK-induced cell rounding [5] | other results
CC(C)C[C@@H](C=O)NC(=O)[C@H](CC(C)C)NC(=O)[C@H](CC(C)C)NC(=O)OCc1ccccc1 [MG132] (Cbz-Leu-Leu-Leu-aldehyde) | neither affected by MG132 or leupeptin | a reciprocal effect observed for GluR1; also recorded: GluR1 degradation still occurred | blocked by MG132; also recorded: rescued |  | dephosphorylation of TNIK at S764, with inhibitor pretreatment [1]: not affected by MG132
CC(=O)N[C@@H](CC(C)C)C(=O)N[C@@H](CC(C)C)C(=O)N[C@H](C=O)CCCNC(=N)N [leupeptin] | neither affected by MG132 or leupeptin | a reciprocal effect observed for GluR1; also recorded: rescued | not leupeptin |  | 
B1 |  |  |  |  | interaction with TNIK (co-IP) ([4]; listed as Myc-DISC1 ΔTNIK): abolition of interaction with TNIK
B2 |  |  |  | could not inhibit TNIK in cell-based assays | interaction with TNIK (co-IP) ([4]; listed as Myc-DISC1 AS1): only showed a weak interaction with TNIK
B3 |  |  |  | unable to induce cell rounding; also recorded: inhibits TNIK-induced cell rounding | length-to-breadth ratio of cells ([5]; NIH3T3 cells, co-expressed with TNIK, versus empty vector, N>30): significantly increased the average length-to-breadth ratio of a cell; interaction with TNIK (co-IP) [4]: co-immunoprecipitates with HA-TNIK
